According to ChEMBL document CHEMBL1151940, “Chemical and biological investigation of cyclopropyl containing diaryl-pyrazole-3-carboxamides as novel and potent cannabinoid type 1 receptor antagonists” (J Med Chem, 2009):

Experiments:
Cannabinoid receptor 1 = Cannabinoid receptor 1 (Rattus norvegicus, UniProt P20272); assay: Displacement of [3H]SR141716A from CB1 receptor in rat cerebellum by scintillation spectrometry; assay type: tissue-based
Mus musculus [1] = assay: Inhibition of WIN-55212-2-induced hypothermia in po dosed CD1 mouse assessed as rectal temperature administered 15 mins prior to WIN-55212 challenge measured after 45 mins post-induction; assay type: functional
Outline: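 Mice were pretreated, then 15 min later given WIN 55,212-2 (3 mg/kg ip) or vehicle; rectal temperature was read 45 min after that. n=8/group. Analysis was one-way ANOVA with Tukey post hoc test. ED50 values were derived for attenuation of hypothermia.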

Mus musculus [2] = assay: Antiobesity activity in TBU8 high fat diet-induced obese C57/BL6 mouse assessed as body weight at 30 mg/kg, po administered once daily for 14 days (Rvb=41.90 g); assay type: functional, C57Bl/6
Mus musculus [3] = assay: Antiobesity activity in TBU8 high fat diet-induced obese C57/BL6 mouse assessed as serum glucose level at 30 mg/kg, po administered once daily for 14 days (reference value: 9.52+/-0.38 […]); assay type: functional, C57Bl/6
Mus musculus [4] = assay: Antiobesity activity in TBU8 high fat diet-induced obese C57/BL6 mouse assessed as serum cholesterol level at 30 mg/kg, po administered once daily for 14 days (reference value: 5.35+/-0.12 […]); assay type: functional, C57Bl/6
Mus musculus [5] = assay: Antiobesity activity in TBU8 high fat diet-induced obese C57/BL6 mouse assessed as serum triglyceride level at 30 mg/kg, po administered once daily for 14 days (reference value: 1.42+/-0.04 […]); assay type: functional, C57Bl/6
Mus musculus [6] = assay: Antiobesity activity in TBU8 high fat diet-induced obese C57/BL6 mouse assessed as serum HDL-cholesterol level at 30 mg/kg, po administered once daily for 14 days (Rvb=4.42+/-0.08 […]); assay type: functional, C57Bl/6
Mus musculus [7] = assay: Antiobesity activity in TBU8 high fat diet-induced obese C57/BL6 mouse assessed as serum LDL-cholesterol level at 30 mg/kg, po administered once daily for 14 days (Rvb=0.84+/-0.03 […]); assay type: functional, C57Bl/6
Mus musculus [8] = assay: Antiobesity activity in TBU8 high fat diet-induced obese C57/BL6 mouse assessed as body weight at 3 mg/kg, po administered once daily for 14 days (Rvb=41.90 g); assay type: functional, C57Bl/6
Mus musculus [9] = assay: Antiobesity activity in TBU8 high fat diet-induced obese C57/BL6 mouse assessed as serum glucose level at 3 mg/kg, po administered once daily for 14 days (reference value: 9.52+/-0.38 […]); assay type: functional, C57Bl/6
Mus musculus [10] = assay: Antiobesity activity in TBU8 high fat diet-induced obese C57/BL6 mouse assessed as serum cholesterol level at 3 mg/kg, po administered once daily for 14 days (reference value: 5.35+/-0.12 […]); assay type: functional, C57Bl/6
Mus musculus [11] = assay: Antiobesity activity in TBU8 high fat diet-induced obese C57/BL6 mouse assessed as serum triglyceride level at 3 mg/kg, po administered once daily for 14 days (reference value: 1.42+/-0.04 […]); assay type: functional, C57Bl/6
Mus musculus [12] = assay: Antiobesity activity in TBU8 high fat diet-induced obese C57/BL6 mouse assessed as serum HDL-cholesterol level at 3 mg/kg, po administered once daily for 14 days (Rvb=4.42+/-0.08 […]); assay type: functional, C57Bl/6
Mus musculus [13] = assay: Antiobesity activity in TBU8 high fat diet-induced obese C57/BL6 mouse assessed as serum LDL-cholesterol level at 3 mg/kg, po administered once daily for 14 days (Rvb=0.84+/-0.03 […]); assay type: functional, C57Bl/6
Mus musculus [14] = assay: Appetite suppressant activity in fasted CD1 mouse assessed as decrease in palatable chow intake at 10 mg/kg, po administered 1 hr before food consumption measured after 1 hr relative to control; assay type: functional; parameters: scale not given: the % may be the effect or the level left
Outline: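 CD1 mice (>25 g) were housed singly for ≥3 days, then fasted 16 h. Compound or vehicle (5% Tween 80) was given orally in the home cage. After 1 h, pre-weighed palatable chow was offered and reweighed 1 h later. Intake was expressed as % difference from control mean (n=8-10/group).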

Mus musculus [15] = assay: Antiobesity activity in po dosed TBU8 high fat diet-induced obese C57/BL6 mouse assessed as decrease in body weight administered once daily for 14 days; assay type: functional, organism-based; conditions: C57Bl/6
Outline: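 TBU8 high-fat diet fed mice brought to about 60% excess body weight over lean controls (usually 6-8 weeks), isolated and grouped (n=8) balanced by body weight; 3-day habituation with daily tap water, then oral dosing once daily for 14 days against vehicle-treated fat controls; body weight taken at day 14; differences versus fat and lean controls tested.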

Mus musculus [16] = assay: Antiobesity activity in TBU8 high fat diet-induced obese C57/BL6 mouse assessed as decrease in body weight at 3 mg/kg, po administered once daily for 14 days relative to fat control; assay type: functional, C57Bl/6; parameters: scale not given: the % may be the effect or the level left
Mus musculus [17] = assay: Antiobesity activity in TBU8 high fat diet-induced obese C57/BL6 mouse assessed as decrease in body weight at 10 mg/kg, po administered once daily for 14 days relative to fat control; assay type: functional, C57Bl/6; parameters: scale not given: the % may be the effect or the level left
Mus musculus [18] = assay: Antiobesity activity in TBU8 high fat diet-induced obese C57/BL6 mouse assessed as decrease in body weight at 30 mg/kg, po administered once daily for 14 days relative to fat control; assay type: functional, C57Bl/6; parameters: scale not given: the % may be the effect or the level left
Mus musculus [19] = assay: Antiobesity activity in TBU8 high fat diet-induced obese C57/BL6 mouse assessed as decrease in obese-induced elevated serum cholesterol level at 30 mg/kg, po administered once daily for 14 days relative to fat control; assay type: functional, C57Bl/6; parameters: scale not given: the % may be the effect or the level left
Mus musculus [20] = assay: Antiobesity activity in TBU8 high fat diet-induced obese C57/BL6 mouse assessed as body weight at 10 mg/kg, po administered once daily for 14 days (Rvb=41.90 g); assay type: functional, C57Bl/6
Mus musculus [21] = assay: Antiobesity activity in TBU8 high fat diet-induced obese C57/BL6 mouse assessed as serum glucose level at 10 mg/kg, po administered once daily for 14 days (reference value: 9.52+/-0.38 […]); assay type: functional, C57Bl/6
Mus musculus [22] = assay: Antiobesity activity in TBU8 high fat diet-induced obese C57/BL6 mouse assessed as serum cholesterol level at 10 mg/kg, po administered once daily for 14 days (reference value: 5.35+/-0.12 […]); assay type: functional, C57Bl/6
Mus musculus [23] = assay: Antiobesity activity in TBU8 high fat diet-induced obese C57/BL6 mouse assessed as serum triglyceride level at 10 mg/kg, po administered once daily for 14 days (reference value: 1.42+/-0.04 […]); assay type: functional, C57Bl/6
Mus musculus [24] = assay: Antiobesity activity in TBU8 high fat diet-induced obese C57/BL6 mouse assessed as serum HDL-cholesterol level at 10 mg/kg, po administered once daily for 14 days (Rvb=4.42+/-0.08 […]); assay type: functional, C57Bl/6
Mus musculus [25] = assay: Antiobesity activity in TBU8 high fat diet-induced obese C57/BL6 mouse assessed as serum LDL-cholesterol level at 10 mg/kg, po administered once daily for 14 days (Rvb=0.84+/-0.03 […]); assay type: functional, C57Bl/6

Chain of Cannabinoid receptor 1 (P20272 whole entry): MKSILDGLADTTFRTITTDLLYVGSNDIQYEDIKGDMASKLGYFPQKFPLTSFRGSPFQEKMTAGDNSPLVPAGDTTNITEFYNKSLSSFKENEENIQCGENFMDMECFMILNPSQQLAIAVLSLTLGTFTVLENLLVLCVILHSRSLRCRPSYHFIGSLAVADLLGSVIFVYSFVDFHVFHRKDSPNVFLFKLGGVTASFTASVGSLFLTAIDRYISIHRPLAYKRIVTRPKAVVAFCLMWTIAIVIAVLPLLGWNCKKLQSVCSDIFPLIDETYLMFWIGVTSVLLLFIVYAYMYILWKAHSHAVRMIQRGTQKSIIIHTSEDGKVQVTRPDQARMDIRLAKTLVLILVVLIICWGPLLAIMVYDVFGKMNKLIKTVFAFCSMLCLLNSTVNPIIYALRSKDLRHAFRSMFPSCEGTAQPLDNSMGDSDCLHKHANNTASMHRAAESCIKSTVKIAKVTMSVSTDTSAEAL

## Cc1c(C(=O)NN2CCCCC2)nn(-c2ccccc2Cl)c1-c1ccc(C2CC2)cc1
Cannabinoid receptor 1
  Ki: 4 nM

## Cc1c(C(=O)NN2CCCCC2)nn(-c2ccccc2)c1-c1ccc(C2CC2)cc1
Cannabinoid receptor 1
  Ki: 66 nM

## O=C(NN1CCCCC1)c1cc(-c2ccc(C3CC3)cc2)n(-c2ccc(Cl)cc2Cl)n1
Cannabinoid receptor 1
  Ki: 16 nM

## Cc1c(C(=O)NN2CCCCC2)nn(-c2ccc(Cl)cc2Cl)c1-c1ccc(C2CCCCC2)cc1
Cannabinoid receptor 1
  Ki: 13 nM
Mus musculus [1]
  ED50: > 3 mg/kg

## Cc1c(C(=O)NN2CCCCC2)nn(-c2ccc(F)cc2Cl)c1-c1ccc(C2CC2)cc1
Cannabinoid receptor 1
  Ki: 8 nM

## CCNC1(C(N)=O)CCN(c2ncnc3c2nc(-c2ccccc2Cl)n3-c2ccc(Cl)cc2)CC1 [OTENABANT]
Mus musculus [2]
  Activity: 36.6 g
Mus musculus [3]
  Activity: 9.45 mM
Mus musculus [4]
  Activity: 5.34 mM
Mus musculus [5]
  Activity: 1.32 mM
Mus musculus [6]
  Activity: 4.4 mM
Mus musculus [7]
  Activity: 0.85 mM

## C[C@H](NC(=O)C(C)(C)Oc1ccc(C(F)(F)F)cn1)[C@@H](Cc1ccc(Cl)cc1)c1cccc(C#N)c1 [TARANABANT]
Mus musculus [8]
  Activity: 33.7 g
Mus musculus [9]
  Activity: 9.11 mM
Mus musculus [10]
  Activity: 5.01 mM
Mus musculus [11]
  Activity: 1.44 mM
Mus musculus [12]
  Activity: 4.16 mM
Mus musculus [13]
  Activity: 0.82 mM

## Cc1c(C(=O)NN2CCCCC2)nn(-c2ccc(Cl)cc2Cl)c1-c1ccc(C2CCC2)cc1.Cl
Cannabinoid receptor 1
  Ki: 7 nM
Mus musculus [1]
  ED50: 4 mg/kg

## Cc1c(C(=O)NN2CCCCC2)nn(-c2ccc(Cl)cc2Cl)c1-c1ccc(Cl)cc1 [RIMONABANT]
Mus musculus [1]
  ED50: 0.41 mg/kg
Mus musculus [14]
  Activity: 50%
Mus musculus [15]
  Activity: Dose-dependent effect
Mus musculus [16]
  Activity: 9%
Mus musculus [17]
  Activity: 15%
Mus musculus [18]
  Activity: 24%
Mus musculus [19]
  Activity: 0%
Mus musculus [20]
  Activity: 35.6 g
Mus musculus [21]
  Activity: 8.84 mM
Mus musculus [22]
  Activity: 5.35 mM
Mus musculus [23]
  Activity: 1.18 mM
Mus musculus [24]
  Activity: 4.4 mM
Mus musculus [25]
  Activity: 0.82 mM

## Cc1c(C(=O)NN2CCCCC2)nn(-c2ccc(F)cc2F)c1-c1ccc(C2CC2)cc1
Cannabinoid receptor 1
  Ki: 34 nM

## Cc1c(C(=O)NN2CCCCC2)nn(-c2ccc(Cl)cc2Cl)c1-c1ccc(C2CC2)cc1
Cannabinoid receptor 1
  Ki: 3 nM

## CCc1c(C(=O)NN2CCCC2)nn(-c2ccc(Cl)cc2Cl)c1-c1ccc(C2CC2)cc1
Cannabinoid receptor 1
  Ki: 4 nM
Mus musculus [1]
  ED50: 0.84 mg/kg
Mus musculus [14]
  Activity: 49%
Mus musculus [15]
  Activity: Dose-dependent effect
Mus musculus [16]
  Activity: 8%
Mus musculus [17]
  Activity: 15%
Mus musculus [18]
  Activity: 21%
Mus musculus [19]
  Activity: 36%
Mus musculus [20]
  Activity: 35.6 g
Mus musculus [21]
  Activity: 8.79 mM
Mus musculus [22]
  Activity: 4.56 mM
Mus musculus [23]
  Activity: 1.3 mM
Mus musculus [24]
  Activity: 3.9 mM
Mus musculus [25]
  Activity: 0.68 mM

## Cc1c(C(=O)NN2CCCCC2)nn(-c2ccc(Cl)cc2)c1-c1ccc(C2CC2)cc1
Cannabinoid receptor 1
  Ki: 79 nM

## Cc1c(C(=O)NN2CCCCC2)nn(-c2ccc(Br)cc2Cl)c1-c1ccc(C2CC2)cc1
Cannabinoid receptor 1
  Ki: 3 nM
Mus musculus [1]
  ED50: 0.22 mg/kg
Mus musculus [14]
  Activity: 54%
Mus musculus [15]
  Activity: Dose-dependent effect
Mus musculus [16]
  Activity: 9%
Mus musculus [17]
  Activity: 19%
Mus musculus [18]
  Activity: 26%
Mus musculus [19]
  Activity: 16%

## Cc1c(C(=O)NN2CCCCC2)nn(-c2ccc(Cl)cc2F)c1-c1ccc(C2CC2)cc1
Cannabinoid receptor 1
  Ki: 14 nM

## Cc1c(C(=O)NN2CCCCC2)nn(-c2ccccc2F)c1-c1ccc(C2CC2)cc1
Cannabinoid receptor 1
  Ki: 11 nM

## CCc1c(C(=O)NN2CCCCC2)nn(-c2ccc(Cl)cc2Cl)c1-c1ccc(C2CC2)cc1
Cannabinoid receptor 1
  Ki: 4 nM
Mus musculus [1]
  ED50: 0.84 mg/kg
Mus musculus [14]
  Activity: 47%
Mus musculus [15]
  Activity: Dose-dependent effect
Mus musculus [16]
  Activity: 8%
Mus musculus [17]
  Activity: 15%
Mus musculus [18]
  Activity: 22%
Mus musculus [19]
  Activity: 19%

## Cc1c(C(=O)NN2CCCCC2)nn(-c2ccc(Cl)cc2Cl)c1-c1ccc(C2CCCC2)cc1
Cannabinoid receptor 1
  Ki: 15 nM
Mus musculus [1]
  ED50: ≥ 3 mg/kg

## Cc1c(C(=O)NN2CCCC2)nn(-c2ccccc2)c1-c1ccc(C2CC2)cc1
Cannabinoid receptor 1
  Ki: 121 nM

## COc1c(C(=O)NN2CCCCC2)nn(-c2ccc(Cl)cc2Cl)c1-c1ccc(C2CC2)cc1
Cannabinoid receptor 1
  Ki: 3 nM

## Cc1c(C(=O)NN2CCCCC2)nn(-c2ccc(F)cc2)c1-c1ccc(C2CC2)cc1
Cannabinoid receptor 1
  Ki: 190 nM
